Source: ChEMBL document CHEMBL1125170, “A novel series of selective leukotriene antagonists: exploration and optimization of the acidic region in 1,6-disubstituted indoles and indazoles” (1990)
Values joined by “and” are separate entries in the source; they are usually repeats but may differ in a detail not shown here. Equal values may be shown once.

Legend:
Format in all cases: functional, Trachea
[1] = species on record: Cavia porcellus; assay: Dissociation constant KB = [antagonist]/(dose ratio -1). KB determined in guinea pig tracheal spirals with LTE4 as agonist.
In short: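 Isolated guinea pig tracheal strips in Krebs' buffer with indomethacin (5 μM), 37 °C, 95% O2/5% CO2, resting tension 2 g. Carbachol (30 μM) sets the maximum. Antagonist incubated 30 min, then cumulative LTE4 concentration–response curves in log increments, one curve per tissue. EC50 by linear regression, paired vehicle controls. KB = [antagonist]/(DR − 1) (Furchgott).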

[2] = species on record: Cavia porcellus; assay: In vitro antagonism of 8 nM of peptidoleukotriene (LTE4) induced contraction of guinea pig tracheal spirals at 1 X E-7M concentration
In short: (§1)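 Guinea pig tracheal spirals held at 37 °C in modified Krebs' (mM: NaCl 119, KCl 4.6, CaCl2 1.8, MgCl2 0.5, NaHCO3 24.9, NaH2PO4 1.0, glucose 11.1) plus indomethacin 5 μM, resting tension 2 g, isometric recording. After reproducible 8 nM LTE4 responses, compound added for 10 min, then rechallenged. % inhibition is adjusted for the paired vehicle tissue. At least four spirals, paired t test.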

[3] = species on record: Cavia porcellus; assay: In vitro antagonism of 8 nM of peptidoleukotriene (LTE4) induced contraction of guinea pig tracheal spirals at 10 X E-7M concentration; in short: as §1
[4] = species on record: Cavia porcellus; assay: In vitro antagonism of 8 nM of peptidoleukotriene (LTE4) induced contraction of guinea pig tracheal spirals at 100 X E-7M concentration; in short: as §1
[5] = species on record: Cavia porcellus; assay: In vitro antagonism of 8 nM of peptidoleukotriene (LTE4) induced contraction of guinea pig tracheal spirals at 33 X E-7M concentration; in short: as §1

Row | Structure (SMILES) | pKB [1] | Antagonism [4] | other results
1 | CCCCC(CC)C(=O)Nc1ccc2ccn(Cc3c(OC)cc(C(=O)NS(=O)(=O)c4ccccc4)cc3OC)c2c1 (stereo unspecified) | 8 | – | Antagonism [2]: 72%
2 | COc1cc(-c2nn[nH]n2)ccc1Cn1ncc2ccc(NC(=O)OC3CCCC3)cc21 | 7.7 | – | Antagonism [2]: 58%; Antagonism [3]: 100%
3 | CCCCC(CC)C(=O)Nc1ccc2ccn(Cc3c(OC)cc(C(=O)O)cc3OC)c2c1 (stereo unspecified) | – | – | Antagonism [3]: 63%
4 | CCCCC(CC)C(=O)Nc1ccc2ccn(Cc3ccc(C(=O)NS(=O)(=O)C(C)C)cc3OC)c2c1 (stereo unspecified) | – | – | Antagonism [3]: 47%
5 | COc1cc(C(=O)NS(=O)(=O)c2cc(C)ccc2C)ccc1Cn1ccc2ccc(NC(=O)CC3CCCC3)cc21 | 8.4 | – | –
6 | CCCCC(CC)C(=O)Nc1ccc2ccn(Cc3ccc(OC)c(C(=O)O)c3)c2c1 (stereo unspecified) | – | 28% | –
7 | CCCCC(CC)C(=O)Nc1ccc2ccn(Cc3ccc(C(=O)O)cc3)c2c1 (stereo unspecified) | – | 44% | –
8 | CCCCC(CC)C(=O)Nc1ccc2ccn(Cc3ccc(C(=O)CS(=O)(=O)c4ccccc4)cc3OC)c2c1 (stereo unspecified) | – | – | Antagonism [3]: 59%
9 | CCCCC(CC)C(=O)Nc1ccc2ccn(Cc3ccc(C(=O)Nc4ccccc4C(=O)O)cc3OC)c2c1 (stereo unspecified) | – | 34% | –
10 | CCCCC(CC)C(=O)Nc1ccc2ccn(Cc3ccc(S(=O)(=O)O)cc3)c2c1 (stereo unspecified) | – | 48% | –
11 | CCCCC(CC)C(=O)Nc1ccc2ccn(Cc3ccc(/C=C/C(=O)O)cc3OC)c2c1 (stereo unspecified) | – | 31% | –
12 | CCCCC(CC)C(=O)Nc1ccc2ccn(Cc3ccc(C(=O)NS(=O)(=O)c4ccc([N+](=O)[O-])cc4)cc3OC)c2c1 (stereo unspecified) | 7.7 | – | –
13 | CCCCC(CC)C(=O)Nc1ccc2ccn(Cc3ccc(C(=O)O)cc3F)c2c1 (stereo unspecified) | – | 86% | –
14 | CCCCC(CC)C(=O)Nc1ccc2ccn(Cc3ccc(C(=O)Nc4nn[nH]n4)cc3OC)c2c1 (stereo unspecified) | – | 62% | Antagonism [3]: 20%
15 | CCCCC(CC)C(=O)Nc1ccc2ccn(Cc3ccc(C(=O)O)cc3OCCCc3nnn[nH]3)c2c1 (stereo unspecified) | – | – | Antagonism [3]: 32%
16 | COc1cc(C(=O)NS(=O)(=O)c2ccccc2N)ccc1Cn1ccc2ccc(NC(=O)CC3CCCC3)cc21 | 9.9 | – | –
17 | COc1cc(C(=O)NS(=O)(=O)c2cccs2)ccc1Cn1ccc2ccc(NC(=O)CC3CCCC3)cc21 | 9.6 | – | –
18 | COc1cc(C(=O)N(C)S(=O)(=O)c2ccccc2)ccc1Cn1ccc2ccc(NC(=O)CC3CCCC3)cc21 | – | – | Antagonism [2]: 42%
19 | CCCCC(CC)C(=O)Nc1ccc2ccn(Cc3ccc(C(=O)NO)cc3OC)c2c1 (stereo unspecified) | – | 38% | –
20 | CCCCC(CC)C(=O)Nc1ccc2ccn(Cc3ccc(C(=O)O)cc3OCCCC#N)c2c1 (stereo unspecified) | – | 84% | Antagonism [5]: 33%
21 | CCCCC(CC)C(=O)Nc1ccc2ccn(Cc3ccc(S(=O)(=O)NC(=O)c4ccccc4)cc3)c2c1 (stereo unspecified) | – | 37% | –
22 | CCCCC(CC)C(=O)Nc1ccc2ccn(Cc3cccc(C(=O)O)c3)c2c1 (stereo unspecified) | – | 31% | –
23 | COc1cc(C(=O)NS(=O)(=O)c2ccccc2C)ccc1Cn1ncc2ccc(NC(=O)CC3CCCC3)cc21 | 10.9 | – | –
24 | COc1ccc(OC)c(S(=O)(=O)NC(=O)c2ccc(Cn3ccc4ccc(NC(=O)CC5CCCC5)cc43)c(OC)c2)c1 | 9.1 | – | –
25 | COc1cc(C(=O)NS(=O)(=O)c2ccccc2C)ccc1Cn1ncc2ccc(NC(=O)OC3CCCC3)cc21 | 10.2 | – | –
26 | COc1cc(-c2nn[nH]n2)ccc1Cn1ccc2ccc(NC(=O)OC3CCCC3)cc21 | 7.6 | – | Antagonism [3]: 62%
27 | COc1cc(C(=O)NS(=O)(=O)c2ccc3ccccc3c2)ccc1Cn1ccc2ccc(NC(=O)CC3CCCC3)cc21 | 8.3 | – | –

Row | Structure (SMILES) | pKB [1] | Antagonism [4] | other results
28 | CCCCC(CC)C(=O)Nc1ccc2ccn(Cc3ccc(C(=O)NS(=O)(=O)c4ccc(F)cc4)cc3OC)c2c1 (stereo unspecified) | 7.7 | – | –
29 | CCCCC(CC)C(=O)Nc1ccc2ccn(Cc3ccc(C(=O)O)cc3C)c2c1 (stereo unspecified) | – | 91% | Antagonism [5]: 21%
30 | CCCCC(CC)C(=O)Nc1ccc2ccn(Cc3ccc(C(=O)NCC(=O)O)cc3OC)c2c1 (stereo unspecified) | – | 43% | –
31 | CCCCC(CC)C(=O)Nc1ccc2ccn(Cc3ccc(C(=O)C(C#N)S(=O)(=O)c4ccccc4)cc3OC)c2c1 (stereo unspecified) | 8.1 | – | Antagonism [2]: 73%
32 | COc1cc(C(=O)NS(=O)(=O)c2c(C)cccc2Cl)ccc1Cn1ccc2ccc(NC(=O)CC3CCCC3)cc21 | 8.8 | – | –
33 | CCCCOC(=O)Nc1ccc2ccn(Cc3ccc(-c4nn[nH]n4)cc3OC)c2c1 | 7.2 | – | Antagonism [3]: 68%
34 | CCCCC(CC)C(=O)Nc1ccc2ccn(Cc3ccc(C(=O)O)cc3Cl)c2c1 (stereo unspecified) | – | 44% | –
35 | CCCCOc1cc(C(=O)O)ccc1Cn1ccc2ccc(NC(=O)C(CC)CCCC)cc21 (stereo unspecified) | – | 83% | Antagonism [5]: 44%
36 | COc1cc(C(=O)NS(=O)(=O)c2ccccc2Cl)ccc1Cn1ccc2ccc(NC(=O)CC3CCCC3)cc21 | 9.8 | – | –
37 | CCCCC(CC)C(=O)Nc1ccc2ccn(Cc3ccc(C(=O)NS(C)(=O)=O)cc3OC)c2c1 (stereo unspecified) | – | – | Antagonism [3]: 100% and 60%
38 | CCCCC(CC)C(=O)Nc1ccc2ccn(Cc3cccc(C(=O)O)c3OC)c2c1 (stereo unspecified) | – | 38% | –
39 | CCCCC(CC)C(=O)Nc1ccc2cnn(Cc3ccc(-c4nn[nH]n4)cc3OC)c2c1 (stereo unspecified) | 7.1 | – | Antagonism [3]: 100%
40 | COc1cc(C(=O)NS(=O)(=O)c2ccccc2OC)ccc1Cn1ccc2ccc(NC(=O)CC3CCCC3)cc21 | 9.7 | – | –
41 | CCCCC(CC)C(=O)Nc1ccc2ccn(Cc3ccc(C(=O)O)c(OC)c3)c2c1 (stereo unspecified) | – | – | Antagonism [3]: 15%
42 | COc1cc(C(=O)NS(=O)(=O)c2ccccn2)ccc1Cn1ccc2ccc(NC(=O)CC3CCCC3)cc21 | 8.9 | – | –
43 | CCCCC(CC)C(=O)Nc1ccc2ccn(Cc3ccc(C(=O)O)c(Br)c3)c2c1 (stereo unspecified) | – | – | Antagonism [5]: 33%
44 | CCCCC(CC)C(=O)Nc1ccc2ccn(Cc3ccc(C(=O)NS(=O)(=O)Cc4ccccc4)cc3OC)c2c1 (stereo unspecified) | – | 89% | –
45 | CCCCC(CC)C(=O)Nc1ccc2ccn(Cc3ccc(C(=O)NS(=O)(=O)c4ccc(OC)cc4)cc3OC)c2c1 (stereo unspecified) | 7.4 | – | –
46 | CCCCC(CC)C(=O)Nc1ccc2ccn(Cc3ccc(C(=O)NS(=O)(=O)c4ccccc4)c(OC)c3)c2c1 (stereo unspecified) | – | – | Antagonism [2]: 52%
47 | CCCCC(CC)C(=O)Nc1ccc2ccn(Cc3ccc(C(=O)NS(=O)(=O)c4ccccc4C)cc3OC)c2c1 (stereo unspecified) | 8.9 | – | –
48 | COc1cc(C(=O)O)ccc1Cn1ccc2ccc(NC(=O)CC3CCCC3)cc21 | – | – | Antagonism [2]: 34%
49 | CCCCC(CC)C(=O)Nc1ccc2ccn(Cc3ccc(C(=O)NS(=O)(=O)c4ccccc4)cc3)c2c1 (stereo unspecified) | 6.8 | – | Antagonism [2]: 42%
50 | CCCCC(CC)C(=O)Nc1ccc2ccn(Cc3ccc(C(=O)NS(=O)(=O)c4ccc(C)cc4)cc3OC)c2c1 (stereo unspecified) | 8.4 | – | –
51 | CCCCC(CC)C(=O)Nc1ccc2ccn(Cc3ccc(C(=O)N[S+]([O-])c4ccccc4)cc3OC)c2c1 (stereo unspecified) | – | – | Antagonism [5]: 34%
52 | CCCCCC(=O)Nc1ccc2ccn(Cc3ccc(-c4nn[nH]n4)cc3OC)c2c1 | – | – | Antagonism [5]: 86%; Antagonism [3]: 32%
53 | CCCCC(CC)C(=O)Nc1ccc2ccn(Cc3ccc(C(=O)NS(=O)(=O)c4ccc(Cl)cc4)cc3OC)c2c1 (stereo unspecified) | 7.8 | – | –
